Here are results for 17 molecules from ChEMBL document CHEMBL1125170, “A novel series of selective leukotriene antagonists: exploration and optimization of the acidic region in 1,6-disubstituted indoles and indazoles” (1990).

Broadly, the pKB is the negative decadic logarithm of the KB, by convention in mol/L.

The source made the active and inactive calls. The rule behind the calls is not given here.

For assay [1], the species on record is Cavia porcellus. Briefly: Dissociation constant KB = [antagonist]/(dose ratio -1). KB determined in guinea pig tracheal spirals with LTE4 as agonist. Format: functional, Trachea. A digest of the protocol: (§1)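 Isolated guinea pig tracheal strips in Krebs' buffer with indomethacin (5 μM), 37 °C, 95% O2/5% CO2, resting tension 2 g. Carbachol (30 μM) sets the maximum. Antagonist incubated 30 min, then cumulative LTE4 concentration–response curves in log increments, one curve per tissue. EC50 by linear regression, paired vehicle controls. KB = [antagonist]/(DR − 1) (Furchgott).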

For assay [2], the species on record is Cavia porcellus. The assay can be described thus: In vitro antagonism of 8 nM of peptidoleukotriene (LTE4) induced contraction of guinea pig tracheal spirals at 0.033 X E-7M concentration. In kind it is functional, Trachea. An outline of the steps:
(§2)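 Guinea pig tracheal spirals held at 37 °C in modified Krebs' (mM: NaCl 119, KCl 4.6, CaCl2 1.8, MgCl2 0.5, NaHCO3 24.9, NaH2PO4 1.0, glucose 11.1) plus indomethacin 5 μM, resting tension 2 g, isometric recording. After reproducible 8 nM LTE4 responses, compound added for 10 min, then rechallenged. % inhibition is adjusted for the paired vehicle tissue. At least four spirals, paired t test.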

For assay [3], the species on record is Cavia porcellus. The assay can be described thus: In vitro antagonism of 8 nM of peptidoleukotriene (LTE4) induced contraction of guinea pig tracheal spirals at 0.01 X E-7M concentration. In kind it is functional, Trachea. A digest of the protocol:
as §2

In assay [4] the test system is Cavia porcellus. The assay can be described thus: In vivo percent protection against aerosolized LTD4 induced dyspnea in guinea pig at 113 umol/kg po (60 minutes post oral dosing); 14/4. Format: functional.
The species entered for assay [5] is Cavia porcellus. The assay can be described thus: In vitro antagonism of 8 nM of peptidoleukotriene (LTE4) induced contraction of guinea pig tracheal spirals at 3.3 X E-7M concentration. In kind it is functional, Trachea. A digest of the protocol:
as §2

Assay [6] has as its target T1, Cysteinyl leukotriene receptor 1 (Cavia porcellus) (UniProt Q2NNR5).
T1 sequence (whole entry): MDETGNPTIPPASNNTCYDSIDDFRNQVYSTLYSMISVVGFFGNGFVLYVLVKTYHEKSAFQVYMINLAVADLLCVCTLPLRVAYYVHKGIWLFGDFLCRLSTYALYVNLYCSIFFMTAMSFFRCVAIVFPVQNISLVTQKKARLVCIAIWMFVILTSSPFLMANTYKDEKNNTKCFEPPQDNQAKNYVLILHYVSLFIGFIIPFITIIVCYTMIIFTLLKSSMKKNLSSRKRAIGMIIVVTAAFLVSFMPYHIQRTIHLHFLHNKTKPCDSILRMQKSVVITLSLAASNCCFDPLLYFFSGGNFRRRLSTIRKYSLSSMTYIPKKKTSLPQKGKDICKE
Briefly: Dissociation constant KB = [antagonist]/(dose ratio -1).KB determined in guinea pig tracheal spirals with LTE4 as agonist. The settings on record: Trachea. Format: functional, tissue-based. A digest of the protocol:
as §1

In assay [7] the test system is Cavia porcellus. The assay can be described thus: In vivo percent protection against aerosolized LTD4 induced dyspnea in guinea pig at 1 umol/kg po (180 minutes post oral dosing); 40/6. Format: functional.
Assay [8] relates to Cavia porcellus. The assay can be described thus: In vivo percent protection against aerosolized LTD4 induced dyspnea in guinea pig at 30 umol/kg po (180 minutes post oral dosing); 67/11. In kind it is functional.
In assay [9] the test system is Cavia porcellus. Briefly: In vivo percent protection against aerosolized LTD4 induced dyspnea in guinea pig at 30 umol/kg po (60 minutes post oral dosing); 48/12. Format: functional.
The species entered for assay [10] is Cavia porcellus. The assay can be described thus: In vitro antagonism of 8 nM of peptidoleukotriene (LTE4) induced contraction of guinea pig tracheal spirals at 0.33 X E-7M concentration. Format: functional, Trachea. An outline of the steps: as §2
The subject of assay [11] is Cavia porcellus. The assay can be described thus: In vivo percent protection against aerosolized LTD4 induced dyspnea in guinea pig at 30 umol/kg po (180 minutes post oral dosing); 43/7. In kind it is functional.
For assay [12], the species on record is Cavia porcellus. The assay can be described thus: In vitro antagonism of 8 nM of peptidoleukotriene (LTE4) induced contraction of guinea pig tracheal spirals at 3 X E-7M concentration. In kind it is functional, Trachea. A digest of the protocol: as §2
The species entered for assay [13] is Cavia porcellus. The assay can be described thus: In vitro antagonism of 8 nM of peptidoleukotriene (LTE4) induced contraction of guinea pig tracheal spirals at 10 X E-7M concentration. In kind it is functional, Trachea. An outline of the steps:
as §2

The species named for assay [14] is Cavia porcellus. Briefly: In vitro antagonism of 8 nM of peptidoleukotriene (LTE4) induced contraction of guinea pig tracheal spirals at 0.1 X E-7M concentration. Format: functional, Trachea. A digest of the protocol: as §2
For assay [15], the species on record is Cavia porcellus. Briefly: In vitro antagonism of 8 nM of peptidoleukotriene (LTE4) induced contraction of guinea pig tracheal spirals at 1 X E-7M concentration. Format: functional, Trachea. A digest of the protocol:
as §2

Assay [16] is filed under the species Cavia porcellus. The assay can be described thus: In vitro antagonism of 8 nM of peptidoleukotriene (LTE4) induced contraction of guinea pig tracheal spirals at 0.001 X E-7M concentration. In kind it is functional, Trachea. An outline of the steps:
as §2

The species entered for assay [17] is Cavia porcellus. Briefly: In vitro antagonism of 8 nM of peptidoleukotriene (LTE4) induced contraction of guinea pig tracheal spirals at 100 X E-7M concentration; Not significant. Format: functional, Trachea. A digest of the protocol: as §2
Assay [18] is filed under the species Cavia porcellus. The assay can be described thus: In vitro antagonism of 8 nM of peptidoleukotriene (LTE4) induced contraction of guinea pig tracheal spirals at 100 X E-7M concentration; Not active. Format: functional. As to conditions: Trachea. An outline of the steps:
as §2

Assay [19] has as its system Cavia porcellus. The assay can be described thus: In vivo percent protection against aerosolized LTD4 induced dyspnea in guinea pig at 30 umol/kg po (180 minutes post oral dosing); 89/8. In kind it is functional.
The subject of assay [20] is Cavia porcellus. The assay can be described thus: In vivo percent protection against aerosolized LTD4 induced dyspnea in guinea pig at 10 umol/kg po (180 minutes post oral dosing); 37/8. In kind it is functional.
The species entered for assay [21] is Cavia porcellus. The assay can be described thus: In vitro antagonism of 8 nM of peptidoleukotriene (LTE4) induced contraction of guinea pig tracheal spirals at 33 X E-7M concentration. Format: functional, Trachea. An outline of the steps:
as §2

In assay [22] the test system is Cavia porcellus. Briefly: In vivo percent protection against aerosolized LTD4 induced dyspnea in guinea pig at 100 umol/kg po (60 minutes post oral dosing); 23/6. In kind it is functional.
The subject of assay [23] is Cavia porcellus. Briefly: In vivo percent protection against aerosolized LTD4 induced dyspnea in guinea pig at 126 umol/kg po (60 minutes post oral dosing); 33/5. In kind it is functional.

As for `COC(=O)C(C(=O)c1ccc(Cn2ncc3ccc(NC(=O)OC4CCCC4)cc32)c(OC)c1)S(=O)(=O)c1ccccc1` (centres undefined), the pKB in the assay filed under Cavia porcellus [1] came to 9.9. The Antagonism in the assay listed under Cavia porcellus [2] worked out at 78%; in the assay filed under Cavia porcellus [3] it was 53%.

Take `COC(=O)C(C(=O)c1ccc(Cn2ccc3ccc(NC(=O)CC4CCCC4)cc32)c(OC)c1)S(=O)(=O)c1ccccc1` (centres undefined): in the assay filed under Cavia porcellus [1], the pKB worked out at 10.1. Further, the Antagonism in the assay filed under Cavia porcellus [2] was 94%; in the assay listed under Cavia porcellus [3] it was 63%.

`CCC(C(=O)Nc1ccc2cnn(Cc3ccc(C(=O)O)cc3OC)c2c1)c1ccccc1` (centres undefined) registered a Protection with Cavia porcellus [4] of 14%. Moreover, in the assay filed under Cavia porcellus [5], the Antagonism is 30%. The pKB in assay [6] was 7.1.

As for `COc1cc(C(=O)NS(=O)(=O)c2ccccc2C)ccc1Cn1ccc2ccc(NC(=O)CC3CCCC3)cc21`, the pKB in the assay filed under Cavia porcellus [1] is reported as 9.9. Besides, in the assay on Cavia porcellus [7], the Protection is recorded as 40%.

With `COc1cc(C(=O)NS(=O)(=O)c2ccccc2)ccc1Cn1ccc2ccc(NC(=O)OC3CCCC3)cc21`, the Antagonism in the assay filed under Cavia porcellus [2] was 61%; in the assay listed under Cavia porcellus [10], 100%. For the same molecule, the Protection in the assay with Cavia porcellus [8] amounted to 67%; in the assay with Cavia porcellus [9], 48%. In [6], the pKB amounted to 9.5.

Turning to `COc1cc(C(=O)NS(=O)(=O)c2ccccc2)ccc1Cn1ccc2ccc(NC(=O)CC3CCCC3)cc21`, the Antagonism is reported as 92% in the assay filed under Cavia porcellus [2] and 50% in the assay filed under Cavia porcellus [3]. Moreover, the Protection with Cavia porcellus [11] is 43%. For the same molecule, the pKB in assay [6] was found to be 9.6.

In the case of `CCCCC(CC)C(=O)Nc1ccc2ccn(Cc3ccc(C(=O)NS(=O)(=O)CCCC)cc3OC)c2c1` (centres undefined), the figures for the Antagonism in the assay listed under Cavia porcellus [12] and in the assay filed under Cavia porcellus [13] were 63% and 100%, respectively.

For `CCC(C(=O)Nc1ccc2ccn(Cc3ccc(C(=O)NS(=O)(=O)c4ccccc4)cc3OC)c2c1)c1ccccc1` (centres undefined), the Antagonism in the assay listed under Cavia porcellus [14] came to 33%.

For the molecule `CCCCC(CC)C(=O)Nc1ccc2ccn(Cc3ccc(C(=O)C(C(=O)OC)S(=O)(=O)c4ccccc4)cc3OC)c2c1` (centres undefined), the pKB in the assay listed under Cavia porcellus [1] is given as 8.5. Besides, the Antagonism is on record as 65% in the assay filed under Cavia porcellus [14] and 100% in the assay filed under Cavia porcellus [15].

Consider `COc1cc(C(=O)NS(=O)(=O)c2ccccc2)ccc1Cn1ncc2ccc(NC(=O)CC3CCCC3)cc21`, for which the pKB in the assay filed under Cavia porcellus [1] is recorded as 10.5. Moreover, the Antagonism in the assay filed under Cavia porcellus [16] was 23%; in the assay listed under Cavia porcellus [3], 100%.

Consider `CCCCOC(=O)Nc1ccc2cnn(Cc3ccc(C(=O)NS(=O)(=O)c4ccccc4)cc3OC)c2c1`, for which the pKB in the assay listed under Cavia porcellus [1] came out at 9.2. In addition, the Antagonism in the assay filed under Cavia porcellus [2] was found to be 77%; in the assay filed under Cavia porcellus [14] it was 100%.

With `CCCCC(CC)C(=O)Nc1ccc2ccn(Cc3ccc(C(=O)O)cc3OCCCc3ccccc3)c2c1` (centres undefined), the Antagonism in the assay filed under Cavia porcellus [17] was found to be 18%.

For the molecule `COc1cc(CNS(=O)(=O)c2ccccc2)ccc1Cn1ccc2ccc(NC(=O)OC3CCCC3)cc21`, the Antagonism entry in the assay filed under Cavia porcellus [18] was “inactive”.

`COc1cc(C(=O)NS(=O)(=O)c2ccccc2)ccc1Cn1ncc2ccc(NC(=O)OC3CCCC3)cc21` [ICI-198615]: the Antagonism is on record as 100% in the assay listed under Cavia porcellus [2] and 69% in the assay filed under Cavia porcellus [3]. For the same molecule, the Protection in the assay with Cavia porcellus [19] was 89%; in the assay with Cavia porcellus [20], 37%. For the same molecule, the pKB in assay [6] came to 10.3.

Consider `COc1cc(C(=O)O)ccc1Cn1ccc2ccc(NC(=O)OC3CCCC3)cc21`, for which the figures for the Antagonism in the assay filed under Cavia porcellus [21] and in the assay filed under Cavia porcellus [15] were 100% and 61%, respectively. Further, the Protection in the assay with Cavia porcellus [22] came out at 23%. Also, in assay [6], the pKB stood at 7.8.

In turn, `CCCCOC(=O)Nc1ccc2cnn(Cc3ccc(C(=O)O)cc3OC)c2c1` came in with a Protection in the assay on Cavia porcellus [23] of 33%. In the assay listed under Cavia porcellus [5], the Antagonism came out at 56%. In addition, the pKB in assay [6] was 6.7.

As for `CCCCC(CC)C(=O)Nc1ccc2ccn(Cc3ccc(C(=O)NS(=O)(=O)c4ccccc4)cc3OC)c2c1` (centres undefined), in the assay listed under Cavia porcellus [1], the pKB amounted to 8.6. Further, the Antagonism came to 27% in the assay filed under Cavia porcellus [14] and 100% in the assay listed under Cavia porcellus [15].
